# Test results: ChEMBL document CHEMBL5385974, “A novel BODIPY-based theranostic agent for in vivo fluorescence imaging of cerebral Aβ and ameliorating Aβ-associated disorders in Alzheimer's disease transgenic mice” (RSC Med Chem, 2024)
# pKd: −log10 of the molar value. Calls of active or inactive are those of the source. The calls are words filed in the database; no cut-off is given here.
# Tests used:
# [1] = test system: Cortical neurone; experiment: Neuroprotective effect against Amyloid-beta induced Sprague-Dawley rat primary cortical neurons assessed as cell viability after 9 days of pretreatment with Amyloid-beta followed by incubated with 5 uM compound for 24 hrs by MTT assay; format: functional, cell-based; details: time 9.0 day
# How it was run: (§1)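 Primary cortical neurons from newborn SD rat pups, cultured in neurobasal/B27 at 37 °C and used at day 9. Cells were exposed for 24 h to Aβ42 (1 μM final) premixed with compound at 0, 0.1, 0.25, 0.5, 1 or 5 μM final. MTT was then added for 4 h, formazan dissolved in DMSO and absorbance read at 490 nm. n = 3; mean ± SD.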
# [2] = species on record: Mus musculus; experiment: Antialzheimer activity in 12 month old APP/PS1 transgenic cognitive impairment mouse model assessed as shortening of latencies to reaching platform treated continuously and measured after 3 months by water maze test; format: functional, organism-based
# How it was run: (§2)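 APP/PS1 mice and wild-type littermates given oral 10 mg kg-1 (PEG400:HS15:0.9% saline = 25:15:60) or vehicle from 9 to 12 months. Tested in an 80 × 50 cm passage water maze with one correct path. Training was 1-min free swims, with guidance to the platform on failure. After 4 trainings, wrong-path errors and latency to the platform were recorded. n = 6-10.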
# [3] = test system: Mus musculus; experiment: In vivo binding affinity Amyloid beta deposits in APP/PS1 transgenic mouse assessed as Increase in fluorescence intensity at 2 mg/kg, iv measured after 5 mins by IVIS Spectrum imaging based assay relative to wild type; format: functional, organism-based
# How it was run: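 APP/PS1 and wild-type mice, 12 months old, heads shaved and anaesthetized with 1.5% isoflurane. Injected intravenously with 2 mg kg-1 in DMSO:Cremophor EL:0.9% saline = 5:10:85. Brain fluorescence was acquired sequentially by IVIS, with circular ROI analysis at 5 min. Ex 570 nm, Em Cy5.5. n = 3.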
# [4] = species on record: Mus musculus; experiment: Anti-alzheimer activity against 12 month old APP/PS1 transgenic mouse model assessed as decrease in amyloid beta plaques in brain hippocampus region treated continuously and measured after 3 months by ThS staining based immunofluorescence assay relative to control; format: functional, organism-based
# How it was run: (§3)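 APP/PS1 mice dosed orally from 9 months of age for three months with 10 mg kg-1 in PEG400:HS15:0.9% saline = 25:15:60, or with vehicle alone. Wild-type mice were treated in parallel. ThS-stained plaques were counted by confocal imaging of hippocampus and cortex sections at 12 months. n = 3.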
# [5] = species on record: Mus musculus; experiment: Antialzheimer activity in 12 month old APP/PS1 transgenic cognitive impairment mouse model assessed as reduction in error time in passage water maze treated continuously and measured after 3 months by passage water maze test; format: functional, organism-based; how it was run: as §2
# [6] = test system: Mus musculus; experiment: Anti-alzheimer activity against 5 month old 5 x FAD mouse assessed as average radiation efficiency at 30 mg/kg, po treated for 1 month; format: functional; details: time 1 months, 730 h
# How it was run: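 5×FAD and wild-type mice imaged by IVIS after a single intravenous injection of 2.0 mg kg-1. Imaging was done at 5 months, and again at 6 months after one month of oral treatment (30 mg kg-1) or vehicle. Ex 570 nm, Em 640 nm. Read-out is average radiation efficiency. n = 3 at 5 months, n = 4 at 6 months; mean ± SD.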
# [7] = species on record: Mus musculus; experiment: Anti-alzheimer activity against transgenic mouse model assessed as decrease in amyloid beta plaques in brain hippocampus region treated continuously and measured after 3 months by ThS staining based immunofluorescence assay relative to control
# [8] = test system: Cortical neurone; experiment: Neuroprotective effect against Amyloid-beta induced Sprague-Dawley rat primary cortical neurons assessed as reversal of Amyloid beta-induced loss of MAP2/DAPI fluorescence signal at 1 uM by immunofluorescence staining based assay; format: functional, cell-based
# How it was run: (§4)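 Primary rat cortical neurons exposed to Aβ42 with or without compound. Cells were fixed in 4% PFA and blocked with 3% BSA/0.01% Triton X-100 for 1 h. Staining was anti-MAP2 (1:200) overnight at 4 °C, then Alexa Fluor 488 secondary (1:500) for 1 h, with DAPI nuclear counterstain. MAP2 fluorescence was quantified. n = 3.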
# [9] = molecular target: T1, Amyloid-beta precursor protein (Homo sapiens, UniProt P05067); experiment: Inhibition of amyloid beta 42 (unknown origin) aggregation assessed as fluorescence intensity at 0.1 equivalents measured for 24 hrs by ThT fluorescence assay
# T1 sequence (P05067 whole entry): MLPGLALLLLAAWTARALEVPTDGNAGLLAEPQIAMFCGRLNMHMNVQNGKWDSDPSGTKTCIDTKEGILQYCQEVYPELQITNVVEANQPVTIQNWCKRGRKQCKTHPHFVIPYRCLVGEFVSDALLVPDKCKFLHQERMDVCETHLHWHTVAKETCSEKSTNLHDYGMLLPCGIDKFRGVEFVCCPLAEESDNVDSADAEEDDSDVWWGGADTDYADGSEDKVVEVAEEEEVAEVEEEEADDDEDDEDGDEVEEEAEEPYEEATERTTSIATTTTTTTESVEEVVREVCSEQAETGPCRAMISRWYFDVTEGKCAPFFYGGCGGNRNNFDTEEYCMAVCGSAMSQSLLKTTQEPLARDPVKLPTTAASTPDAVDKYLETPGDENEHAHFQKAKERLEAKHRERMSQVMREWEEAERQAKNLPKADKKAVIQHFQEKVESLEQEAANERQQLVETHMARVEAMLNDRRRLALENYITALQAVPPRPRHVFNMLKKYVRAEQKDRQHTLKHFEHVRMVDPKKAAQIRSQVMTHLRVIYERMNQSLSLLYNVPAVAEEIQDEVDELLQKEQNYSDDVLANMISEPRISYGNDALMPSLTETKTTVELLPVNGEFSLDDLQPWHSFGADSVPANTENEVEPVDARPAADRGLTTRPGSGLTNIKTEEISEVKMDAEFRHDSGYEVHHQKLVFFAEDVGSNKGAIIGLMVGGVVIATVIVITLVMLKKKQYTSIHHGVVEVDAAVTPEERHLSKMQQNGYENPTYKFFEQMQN
# How it was run: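 Aβ42 monomer (50 μM) incubated 24 h at 37 °C with or without compound. ThT was then added from a 15 mM solution in 50 mM glycine-NaOH, and fluorescence read at Ex 425/Em 490 nm. n = 4; mean ± SD.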
# [10] = test system: Hippocampus; experiment: In vivo binding affinity Amyloid beta deposits in APPswe/PSEN1dE9, APP/PS1 double transgenic mouse hippocampus assessed as red fluorescent spot; format: functional, organism-based
# How it was run: (§5)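 Frozen brain sections from perfused 12-month male APP/PS1 mice or wild-type mice. Sections were stained with ThS (10 mg mL-1), washed 3 times with 50% ethanol, then incubated with 100 μM compound for 20 min at room temperature. Confocal imaging: compound Ex 638/Em 650–700 nm, ThS Ex 488/Em 500–550 nm. n = 3.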
# [11] = molecular target: T1, Amyloid-beta precursor protein; experiment: Inhibition of amyloid beta 42 (unknown origin) aggregation assessed as reduction in amyloid fibrils density at 50 uM measured after 24 hrs incubation by transmission electron microscopy (TEM)
# How it was run: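 Aβ42 (50 μM in water) mixed 1:1 with water or 100 μM compound, then shaken at 100 rpm, 37 °C, 24 h. Samples were adsorbed on carbon-coated copper grids, negatively stained with 7.5% uranium formate and imaged by TEM at 120 kV.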
# [12] = test system: Cerebral cortex; experiment: In vivo binding affinity Amyloid beta deposits in APPswe/PSEN1dE9, APP/PS1 double transgenic mouse cerebral cortex assessed as red fluorescent spot; format: functional, organism-based; how it was run: as §5
# [13] = Solubility of the compound in water; format: physicochemical; details: buffer
# [14] = test system: Cortical neurone; experiment: Cytotoxicity against Sprague-Dawley rat primary cortical neurons assessed as cell viability at 0.1 to 5 uM measured after 24 hrs by MTT assay; format: toxicity, cell-based; details: dose 0.1-5 µM
# [15] = molecular target: T1, Amyloid-beta precursor protein; experiment: Binding affinity to Amyloid beta (1 to 42) aggregates (unknown origin) assessed as fluorescent intensities measured after 30 mins by fluorescence spectrometry
# How it was run: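 P14 (320 nM final, in EtOH) incubated 30 min at room temperature with 0, 2, 4, 6 or 8 μM Aβ42 aggregates. Aggregates were made by shaking 50 μM Aβ42 in 10 mM PBS pH 7.4 at 100 rpm, 37 °C, 24 h. Emission spectra recorded at 600–800 nm with excitation at 589 nm.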
# [16] = species on record: Mus musculus; experiment: Anti-alzheimer activity against 12 month old APP/PS1 transgenic mouse model assessed as decrease in amyloid beta plaques in brain cortex region treated continuously and measured after 3 months by ThS staining based immunofluorescence assay relative to control; format: functional, organism-based; how it was run: as §3
# [17] = test system: Cortical neurone; experiment: Neuroprotective effect against Amyloid-beta induced Sprague-Dawley rat primary cortical neurons assessed as cell viability after 9 days of pretreatment with Amyloid-beta followed by incubated with 1 uM compound for 24 hrs by MTT assay; format: functional, cell-based; details: time 9.0 day; how it was run: as §1
# [18] = test system: Brain; experiment: In vivo binding affinity Amyloid beta deposits in wild type mouse brain by fluorescence staining assay; format: functional, organism-based; how it was run: as §5
# [19] = test system: Cortical neurone; experiment: Neuroprotective effect against Amyloid-beta induced Sprague-Dawley rat primary cortical neurons assessed as reversal of Amyloid beta-induced loss of MAP2 fluorescence signal at 1 uM by immunofluorescence staining based assay; format: functional, cell-based; how it was run: as §4
# [20] = molecular target: T1, Amyloid-beta precursor protein; experiment: Binding affinity to Amyloid beta (1 to 42) aggregates (unknown origin)
# How it was run: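 Fluorescence titration in which P14 (0–200 nM, in EtOH) was incubated with 5 μM Aβ42 aggregates for 30 min at room temperature. Read in a quartz cuvette at Ex 589 nm, Em 620 nm. Kd was obtained by nonlinear regression, one-site binding. n = 3; mean ± SD.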
SMILES,Activity [1],Activity [2],Activity [3],Activity [4],Activity [5],Activity [6],Activity [7],Activity [8],inhibition [9],Activity [10],inhibition [11],Activity [12],solubility [13],Activity [14],pKd [15],Activity [16],Activity [17],Activity [18],Activity [19],pKd [20]
CC1=CC(C)=[N+]2C1=C(CCCO)c1c(C)cc(/C=C/c3cnc(N(C)C)s3)n1[B-]2(F)F,Active,Active,Active,Active,Active,5.2 10^8(p/s/cm^2/sr)/(uW/cm^2),Active,Active,Dose-Dependent Effect,Active,Active,Active,Soluble,Non-Toxic,7.11,Active,Active,inactive,Active,–
Cc1cc(/C=C/c2ccc(N(C)C)s2)n2c1C=C1C=CC=[N+]1[B-]2(F)F,–,–,–,–,–,–,–,–,–,–,–,–,–,–,–,–,–,–,–,7.26
CC1=CC(C)=[N+]2C1=C(CCCN1CCNc3ccccc31)c1c(C)cc(/C=C/c3ccc(N(C)C)s3)n1[B-]2(F)F,–,–,–,–,–,–,–,–,–,–,–,–,–,–,7.57,–,–,–,–,–
